In ChEMBL document CHEMBL1828552, “Synthesis and studies of novel 2-(4-cyano-3-trifluoromethylphenyl amino)-4-(quinoline-4-yloxy)-6-(piperazinyl/piperidinyl)-s-triazines as potential antimicrobial, antimycobacterial and anticancer agents” (2011):
In brackets after ≈: the same amount, converted by molar mass.

tested on: Aspergillus niger; test: Antifungal activity against 10^5 CFU/mL Aspergillus niger MTCC 282 after 48 hrs by disc diffusion technique; assay type: functional; details: not given

Row | SMILES | inhibition zone (IZ)
1 | CN1CCN(c2nc(Nc3ccc(C#N)c(C(F)(F)F)c3)nc(Oc3ccnc4ccccc34)n2)CC1 | <10 mm

tested on: Aspergillus clavatus; test: Antifungal activity against 10^5 CFU/mL Aspergillus clavatus MTCC 1323 after 48 hrs by disc diffusion technique; assay type: functional; details: not given

Row | SMILES | inhibition zone (IZ)
2 | CN1CCN(c2nc(Nc3ccc(C#N)c(C(F)(F)F)c3)nc(Oc3ccnc4ccccc34)n2)CC1 | <10 mm

tested on: Klebsiella pneumoniae; test: Antibacterial activity against 10^5 CFU/mL Klebsiella pneumoniae MTCC 109 after 24 hrs by agar streak dilution method; assay type: functional; details: MTCC 109, 24 h
Method in brief: (§1)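 Agar streak dilution. Stock 100 µg/mL in DMSO; graded amounts were mixed into molten nutrient agar and poured at 4–5 mm depth. Plates carried serial dilutions over […]. About 10⁵ CFU/mL of each bacterium was applied, and plates were incubated at 37 ± 1 °C for 24 h. MIC was read from the dilution series.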

Row | SMILES | MIC
3 | CN1CCN(c2nc(Nc3ccc(C#N)c(C(F)(F)F)c3)nc(Oc3ccnc4ccccc34)n2)CC1 | 100 µg/mL (≈ 197 µM)

tested on: Aspergillus fumigatus; test: Antifungal activity against 10^5 CFU/mL Aspergillus fumigatus MTCC 343 after 48 hrs by disc diffusion technique; assay type: functional; details: not given

Row | SMILES | inhibition zone (IZ)
4 | CN1CCN(c2nc(Nc3ccc(C#N)c(C(F)(F)F)c3)nc(Oc3ccnc4ccccc34)n2)CC1 | <10 mm

tested on: Staphylococcus aureus; test: Antibacterial activity against 10^5 CFU/mL Staphylococcus aureus MTCC 96 after 24 hrs by disc diffusion technique; assay type: functional; details: not given
Method in brief: (§2)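 Disc diffusion on Mueller–Hinton agar poured 5 mm deep. The surface was swabbed with a 10⁵ CFU/mL […] suspension. Filter-paper discs 6.25 mm in diameter were soaked in compound in DMSO and placed on the agar. Plates were incubated 24 h at 37 ± 1 °C, and the inhibition zone was measured in mm. A DMSO disc served as blank.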

Row | SMILES | inhibition zone (IZ)
5 | CN1CCN(c2nc(Nc3ccc(C#N)c(C(F)(F)F)c3)nc(Oc3ccnc4ccccc34)n2)CC1 | <10 mm

tested on: Proteus vulgaris; test: Antibacterial activity against 10^5 CFU/mL Proteus vulgaris MTCC 1771 after 24 hrs by agar streak dilution method; assay type: functional; details: MTCC 1771, 24 h; method in brief: as §1

Row | SMILES | MIC
6 | CN1CCN(c2nc(Nc3ccc(C#N)c(C(F)(F)F)c3)nc(Oc3ccnc4ccccc34)n2)CC1 | 100 µg/mL (≈ 197 µM)

tested on: Shigella flexneri; test: Antibacterial activity against 10^5 CFU/mL Shigella flexneri MTCC 1457 after 24 hrs by agar streak dilution method; assay type: functional; details: MTCC 1457, 24 h; method in brief: as §1

Row | SMILES | MIC
7 | CN1CCN(c2nc(Nc3ccc(C#N)c(C(F)(F)F)c3)nc(Oc3ccnc4ccccc34)n2)CC1 | 100 µg/mL (≈ 197 µM)

tested on: Pseudomonas aeruginosa; test: Antibacterial activity against 10^5 CFU/mL Pseudomonas aeruginosa MTCC 741 after 24 hrs by disc diffusion technique; assay type: functional; details: not given; method in brief: as §2

Row | SMILES | inhibition zone (IZ)
8 | CN1CCN(c2nc(Nc3ccc(C#N)c(C(F)(F)F)c3)nc(Oc3ccnc4ccccc34)n2)CC1 | 14 mm

tested on: Aspergillus fumigatus; test: Antifungal activity against 10^5 CFU/mL Aspergillus fumigatus MTCC 343 after 48 hrs by agar streak dilution method; assay type: functional; details: MTCC 343, 48 h
Method in brief: (§3)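 Agar streak dilution for fungi. Stock 100 µg/mL in DMSO; graded amounts were mixed into molten Sabouraud dextrose agar and poured at 4–5 mm depth. Serial dilutions ran over […]. About 10⁵ CFU/mL inoculum was applied, with incubation at 37 ± 1 °C for 48 h. MIC was read from the dilution series.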

Row | SMILES | MIC
9 | CN1CCN(c2nc(Nc3ccc(C#N)c(C(F)(F)F)c3)nc(Oc3ccnc4ccccc34)n2)CC1 | 100 µg/mL (≈ 197 µM)

tested on: Salmonella typhi; test: Antibacterial activity against 10^5 CFU/mL Salmonella typhi MTCC 733 after 24 hrs by agar streak dilution method; assay type: functional, Salmonella enterica subsp. enterica serovar Typhi; details: Salmonella enterica, MTCC 733, 24 h

Row | SMILES | MIC
10 | CN1CCN(c2nc(Nc3ccc(C#N)c(C(F)(F)F)c3)nc(Oc3ccnc4ccccc34)n2)CC1 | 100 µg/mL (≈ 197 µM)

tested on: DU-145; test: Cytotoxicity against […] human DU145 cells after 48 hrs by SRB assay; assay type: functional; details: DU-145, 48 h
Method in brief: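 SRB assay in DU-145 cells grown in RPMI 1640 with 10% FBS and 2 mM L-glutamine. Cells were plated and held 24 h before addition of four 10-fold concentrations. After 48 h, cells were TCA-fixed, stained with 0.4% SRB and read at 540 nm. GI50, TGI and LC50 were derived against time-zero and control wells; each value is the mean of three experiments.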

Row | SMILES | GI50 | LC50 (concentration giving 50% net cell kill relative to time zero) | TGI
11 | CN1CCN(c2nc(Nc3ccc(C#N)c(C(F)(F)F)c3)nc(Oc3ccnc4ccccc34)n2)CC1 | 51.2 µM | > 100 µM | > 100 µM

tested on: Bacillus cereus; test: Antibacterial activity against 10^5 CFU/mL Bacillus cereus MTCC 619 after 24 hrs by disc diffusion technique; assay type: functional; details: not given; method in brief: as §2

Row | SMILES | inhibition zone (IZ)
12 | CN1CCN(c2nc(Nc3ccc(C#N)c(C(F)(F)F)c3)nc(Oc3ccnc4ccccc34)n2)CC1 | <10 mm

tested on: Aspergillus clavatus; test: Antifungal activity against 10^5 CFU/mL Aspergillus clavatus MTCC 1323 after 48 hrs by agar streak dilution method; assay type: functional; details: MTCC 1323, 48 h; method in brief: as §3

Row | SMILES | MIC
13 | CN1CCN(c2nc(Nc3ccc(C#N)c(C(F)(F)F)c3)nc(Oc3ccnc4ccccc34)n2)CC1 | 100 µg/mL (≈ 197 µM)

tested on: Shigella flexneri; test: Antibacterial activity against 10^5 CFU/mL Shigella flexneri MTCC 1457 after 24 hrs by disc diffusion technique; assay type: functional; details: not given; method in brief: as §2

Row | SMILES | inhibition zone (IZ)
14 | CN1CCN(c2nc(Nc3ccc(C#N)c(C(F)(F)F)c3)nc(Oc3ccnc4ccccc34)n2)CC1 | 11 mm

tested on: Escherichia coli; test: Antibacterial activity against 10^5 CFU/mL Escherichia coli MTCC 739 after 24 hrs by agar streak dilution method; assay type: functional; details: MTCC 739, 24 h; method in brief: as §1

Row | SMILES | MIC
15 | CN1CCN(c2nc(Nc3ccc(C#N)c(C(F)(F)F)c3)nc(Oc3ccnc4ccccc34)n2)CC1 | 100 µg/mL (≈ 197 µM)

tested on: Candida albicans; test: Antifungal activity against 10^5 CFU/mL Candida albicans MTCC 183 after 48 hrs by disc diffusion technique; assay type: functional; details: not given

Row | SMILES | inhibition zone (IZ)
16 | CN1CCN(c2nc(Nc3ccc(C#N)c(C(F)(F)F)c3)nc(Oc3ccnc4ccccc34)n2)CC1 | <10 mm

tested on: Escherichia coli; test: Antibacterial activity against 10^5 CFU/mL Escherichia coli MTCC 739 after 24 hrs by disc diffusion technique; assay type: functional; details: not given; method in brief: as §2

Row | SMILES | inhibition zone (IZ)
17 | CN1CCN(c2nc(Nc3ccc(C#N)c(C(F)(F)F)c3)nc(Oc3ccnc4ccccc34)n2)CC1 | <10 mm

tested on: Aspergillus niger; test: Antifungal activity against 10^5 CFU/mL Aspergillus niger MTCC 282 after 48 hrs by agar streak dilution method; assay type: functional; details: MTCC 282, 48 h; method in brief: as §3

Row | SMILES | MIC
18 | CN1CCN(c2nc(Nc3ccc(C#N)c(C(F)(F)F)c3)nc(Oc3ccnc4ccccc34)n2)CC1 | 100 µg/mL (≈ 197 µM)

tested on: Salmonella typhi; test: Antibacterial activity against 10^5 CFU/mL Salmonella typhi MTCC 733 after 24 hrs by disc diffusion technique; assay type: functional, Salmonella enterica subsp. enterica serovar Typhi; details: not given
Method in brief: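 Disc diffusion. Mueller-Hinton agar autoclaved 120 °C 30 min, poured 5 mm deep. Surface swabbed with 10⁵ CFU/mL suspension […]. 6.25 mm filter-paper discs soaked in compound in DMSO; DMSO-only disc as blank. Incubated 37 ± 1 °C, 24 h for bacteria or 48 h for fungi. Ciprofloxacin and ketoconazole discs as reference drugs. Inhibition zone measured in mm.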

Row | SMILES | inhibition zone (IZ)
19 | CN1CCN(c2nc(Nc3ccc(C#N)c(C(F)(F)F)c3)nc(Oc3ccnc4ccccc34)n2)CC1 | 13 mm

tested on: Proteus vulgaris; test: Antibacterial activity against 10^5 CFU/mL Proteus vulgaris MTCC 1771 after 24 hrs by disc diffusion technique; assay type: functional; details: not given; method in brief: as §2

Row | SMILES | inhibition zone (IZ)
20 | CN1CCN(c2nc(Nc3ccc(C#N)c(C(F)(F)F)c3)nc(Oc3ccnc4ccccc34)n2)CC1 | <10 mm

tested on: Candida albicans; test: Antifungal activity against 10^5 CFU/mL Candida albicans MTCC 183 after 48 hrs by agar streak dilution method; assay type: functional; details: MTCC 183, 48 h; method in brief: as §3

Row | SMILES | MIC
21 | CN1CCN(c2nc(Nc3ccc(C#N)c(C(F)(F)F)c3)nc(Oc3ccnc4ccccc34)n2)CC1 | 100 µg/mL (≈ 197 µM)

tested on: Klebsiella pneumoniae; test: Antibacterial activity against 10^5 CFU/mL Klebsiella pneumoniae MTCC 109 after 24 hrs by disc diffusion technique; assay type: functional; details: not given; method in brief: as §2

Row | SMILES | inhibition zone (IZ)
22 | CN1CCN(c2nc(Nc3ccc(C#N)c(C(F)(F)F)c3)nc(Oc3ccnc4ccccc34)n2)CC1 | <10 mm

tested on: Pseudomonas aeruginosa; test: Antibacterial activity against 10^5 CFU/mL Pseudomonas aeruginosa MTCC 741 after 24 hrs by agar streak dilution method; assay type: functional; details: MTCC 741, 24 h; method in brief: as §1

Row | SMILES | MIC
23 | CN1CCN(c2nc(Nc3ccc(C#N)c(C(F)(F)F)c3)nc(Oc3ccnc4ccccc34)n2)CC1 | 100 µg/mL (≈ 197 µM)

tested on: Staphylococcus aureus; test: Antibacterial activity against 10^5 CFU/mL Staphylococcus aureus MTCC 96 after 24 hrs by agar streak dilution method; assay type: functional; details: MTCC 96, 24 h; method in brief: as §1

Row | SMILES | MIC
24 | CN1CCN(c2nc(Nc3ccc(C#N)c(C(F)(F)F)c3)nc(Oc3ccnc4ccccc34)n2)CC1 | 100 µg/mL (≈ 197 µM)

tested on: Bacillus cereus; test: Antibacterial activity against 10^5 CFU/mL Bacillus cereus MTCC 619 after 24 hrs by agar streak dilution method; assay type: functional; details: MTCC 619, 24 h; method in brief: as §1

Row | SMILES | MIC
25 | CN1CCN(c2nc(Nc3ccc(C#N)c(C(F)(F)F)c3)nc(Oc3ccnc4ccccc34)n2)CC1 | 100 µg/mL (≈ 197 µM)
